Our source for the IC50 values is ChEMBL document CHEMBL2331480, “Novel naphthoquinone derivatives: synthesis and activity against human African trypanosomiasis” (Bioorg Med Chem Lett, 2013).

SMILES strings stand for the structures.

One test has as its system L6. The test is described as follows: Cytotoxicity against rat L6 cells after 72 hrs by SRB assay. The test is classed as cell-based. Conditions: L6, 72 h. In a few lines: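 L-6 rat skeletal myoblasts seeded at 2 × 10^3 cells/100 µL in DMEM with 10% heat-inactivated FBS onto threefold serially diluted compounds, with solvent blanks; 72 h at 37 °C, 5% CO2. Cells fixed with TCA (10% final, 4 °C, 1 h), stained 45 min with 0.4% SRB in 1% acetic acid, dye solubilized in 10 mM Tris base pH 10.5.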
A general note: In SRB staining, fixed cells bind dye roughly in proportion to their protein.

Test [1] deals with Trypanosoma brucei rhodesiense. Put plainly: Antitrypanosomal activity against Trypanosoma brucei rhodesiense after 48 hrs by CellTiter-Glo assay. It counts as functional, organism-based. In outline: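 T. b. rhodesiense bloodstream forms isolated from infected blood (citrate-glucose anticoagulant, diluted in HMI-9, low-speed spin), grown at 37 °C, 5% CO2 in HMI-9 with 10% heat-inactivated FBS and 10% Serum Plus. Compounds in DMSO pin-transferred onto diluted culture; 48 h at 37 °C; CellTiter-Glo read […] as percent of control; IC50 calculated.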
In general terms: Cellular ATP, detected with luciferase, serves as a proxy for viable cell number.

As to `Cc1ccc(NC2=C(Cl)C(=O)c3ccccc3C2=O)cc1`, the concentration for half-maximal inhibition (IC50) was above 450 µM in the test on L6 and 20 µM in test [1].

As to `O=C1C(Cl)=C(Nc2ccccc2)C(=O)c2ccccc21`, the IC50 in the test with L6 was determined as 417 µM; in test [1] it was 0.17 µM.

Turning to `Cc1ccccc1NC1=C(Cl)C(=O)c2ccccc2C1=O`, the values for the IC50 (in the test on L6; in test [1]) were above 450 µM and 18 µM, respectively.

As for `Cc1cccc(NC2=C(Cl)C(=O)c3cccc([N+](=O)[O-])c3C2=O)c1`, the half-inhibitory concentration (IC50) came out at 214 µM with L6 and 10 µM in test [1].

In the case of `Cc1cccc(NC2=C(Cl)C(=O)c3c(cccc3[N+](=O)[O-])C2=O)c1`, the results for the concentration for half-maximal inhibition (IC50) (in the test with L6; in test [1]) were 223 µM and 11 µM, respectively.

Regarding `O=C1C(Nc2ccccc2C(F)(F)F)=C(Nc2ccccc2C(F)(F)F)C(=O)c2ccccc21`, the IC50 in the test on L6 is 292 µM; in test [1], 0.45 µM.

Turning to `O=C1C(Cl)=C(Nc2ccccc2C(F)(F)F)C(=O)c2ccccc21`, the 50% inhibitory concentration (IC50) with L6 turned out to be 307 µM; in test [1], 0.15 µM.

Regarding `O=C1C(Nc2ccccc2C(F)(F)F)=C(Nc2ccccc2C(F)(F)F)C(=O)c2c1cccc2[N+](=O)[O-]`, the IC50 in the test with L6 was 88 µM; in test [1], 0.09 µM.

Consider `O=C1C(Cl)=C(Nc2ccccc2C(F)(F)F)C(=O)c2c1cccc2[N+](=O)[O-]`, for which the results for the IC50 (in the test on L6; in test [1]) were 75 µM and 0.07 µM, respectively.

With `O=C1C(Nc2ccccc2C(F)(F)F)=C(Cl)C(=O)c2c1cccc2[N+](=O)[O-]`, the IC50 with L6 worked out at 95 µM; in test [1], 0.05 µM.

`O=C1C(Nc2ccc(C(F)(F)F)cc2)=C(Nc2ccc(C(F)(F)F)cc2)C(=O)c2ccccc21`: the IC50 in the test with L6 amounted to 276 µM; in test [1], 2 µM.

As to `O=C1C(Cl)=C(Nc2ccc(C(F)(F)F)cc2)C(=O)c2ccccc21`, the IC50 with L6 came to 292 µM; in test [1], 0.8 µM.

As to `O=C1C(Nc2ccc(C(F)(F)F)cc2)=C(Nc2ccc(C(F)(F)F)cc2)C(=O)c2c1cccc2[N+](=O)[O-]`, the IC50 in the test on L6 worked out at 97 µM; in test [1], 4 µM.

With `O=C1C(Cl)=C(Nc2ccc(C(F)(F)F)cc2)C(=O)c2c1cccc2[N+](=O)[O-]`, the values for the IC50 (with L6; in test [1]) were 121 µM and 2 µM, respectively.

Turning to `O=C1C(Nc2ccc(C(F)(F)F)cc2)=C(Cl)C(=O)c2c1cccc2[N+](=O)[O-]`, the IC50 in the test with L6 came out at 115 µM; in test [1], 0.8 µM.

Turning to `O=C1C(Nc2ccccc2)=C(Nc2ccccc2)C(=O)c2ccccc21`, the IC50 turned out to be 378 µM in the test with L6 and 0.67 µM in test [1].

Turning to `Cc1ccccc1NC1=C(Nc2ccccc2C)C(=O)c2ccccc2C1=O`, the values for the IC50 (with L6; in test [1]) were above 450 µM and 20 µM, respectively.

In the case of `Cc1ccc(NC2=C(Nc3ccc(C)cc3)C(=O)c3ccccc3C2=O)cc1`, the IC50 was above 450 µM with L6 and 24 µM in test [1].

As for `Cc1cccc(NC2=C(Nc3cccc(C)c3)C(=O)c3ccccc3C2=O)c1`, the 50% inhibitory concentration (IC50) in the test on L6 was above 450 µM; in test [1] it was 21 µM.

As to `Cc1cccc(NC2=C(Cl)C(=O)c3ccccc3C2=O)c1`, the IC50 is above 450 µM in the test with L6 and 18 µM in test [1].

For `Cc1ccccc1NC1=C(Nc2ccccc2C)C(=O)c2c(cccc2[N+](=O)[O-])C1=O`, the values for the concentration for half-maximal inhibition (IC50) (in the test with L6; in test [1]) were 186 µM and 7 µM, respectively.

In the case of `Cc1ccccc1NC1=C(Cl)C(=O)c2cccc([N+](=O)[O-])c2C1=O`, the IC50 in the test with L6 was 195 µM; in test [1], 4 µM.

`Cc1ccccc1NC1=C(Cl)C(=O)c2c(cccc2[N+](=O)[O-])C1=O`: the figures for the IC50 (in the test with L6; in test [1]) were 210 µM and 3 µM, respectively.

For `Cc1ccc(NC2=C(Nc3ccc(C)cc3)C(=O)c3c(cccc3[N+](=O)[O-])C2=O)cc1`, the IC50 with L6 was found to be 172 µM; in test [1], 12 µM.

As for `Cc1ccc(NC2=C(Cl)C(=O)c3cccc([N+](=O)[O-])c3C2=O)cc1`, the figures for the IC50 (in the test with L6; in test [1]) were 186 µM and 8 µM, respectively.

As to `Cc1ccc(NC2=C(Cl)C(=O)c3c(cccc3[N+](=O)[O-])C2=O)cc1`, the IC50 in the test with L6 stood at 169 µM; in test [1], 6 µM.

Turning to `Cc1cccc(NC2=C(Nc3cccc(C)c3)C(=O)c3c(cccc3[N+](=O)[O-])C2=O)c1`, the IC50 with L6 is 195 µM; in test [1], 15 µM.

The IC50 is the concentration that inhibits the measured activity by half.
